Experimental data gathered from unrelated publications.
CDK7 with cyclin H: Cyclin-dependent kinase 7, with cyclin H (CDK7, Homo sapiens, UniProt P50613)
CDK7: Cyclin-dependent kinase 7 (CDK7, Homo sapiens, UniProt P50613)

SMILES	target	test	conditions	quantity	result
COc1cc(Nc2c(C#N)cnc3cc(OCCCN4CCN(C)CC4)c(OC)cc23)c(Cl)cc1Cl	CDK7 with cyclin H	cell-free assay	0.5 µM	remaining signal	113%
CO[C@@H](C)c1c(Nc2ccc([C@@H](N(C)C(=O)C3CCS(=O)(=O)CC3)C(F)(F)F)cc2)cnc2cc(Cl)nn12	CDK7	cell-free assay, competition with immobilised ligand	1 µM	remaining binding	100%
Cn1cc2c3ccccc3nc-2c2ccccc21	CDK7 with cyclin H	enzyme activity, inhibitor, ADP detection	10 µM	inhibition	38.3%
C[C@H](c1ccc(F)cc1)N(Cc1cccc(C(=O)O)c1)C(=O)c1cnc2ccccc2c1	CDK7	cell-free assay, competition with immobilised ligand	1 µM	remaining binding	100%
COc1ccc(-c2coc3cc(O)cc(O)c3c2=O)cc1	CDK7 with cyclin H	enzyme activity, inhibitor, ADP detection	10 µM	inhibition	41.3%
CN(C)C(=O)Cn1cc(-c2nc([C@@](C)(c3ccc(-c4cnc(N)nc4)cc3)C3CC3)no2)cn1	CDK7	cell-free assay, competition with immobilised ligand	1 µM	remaining binding	59%
O=C1NC(=O)c2cc(Nc3ccc(F)cc3)c(Nc3ccc(F)cc3)cc21	CDK7 with cyclin H	cell-free assay	0.5 µM	remaining signal	100%
COc1c(-c2ccccc2)oc2c(ccc3occc32)c1=O	CDK7 with cyclin H	enzyme activity, inhibitor, ADP detection	10 µM	inhibition	-0.1%
CNC(=O)Nc1ccc2c(c1)[C@@]1(CC2)OC(=O)N(CC(=O)N(Cc2ccc(F)cc2)[C@@H](C)C(F)(F)F)C1=O	CDK7	cell-free assay, competition with immobilised ligand	1 µM	remaining binding	76%
CN1C(=N)N(C)/C(=C/c2c[nH]c3ccccc23)C1=O	CDK7 with cyclin H	enzyme activity, inhibitor, ADP detection	10 µM	inhibition	34.1%
CN(c1ccnc(CNc2nc(Nc3ccc4c(c3)CC(=O)N4)ncc2C(F)(F)F)n1)S(C)(=O)=O	CDK7	cell-free assay, competition with immobilised ligand	1 µM	remaining binding	3.5%
Cn1cnc(Br)c1C1=CN(c2ncnc3[nH]cnc23)CCS1	CDK7	enzyme activity, inhibitor, radiometric	2 µM	inhibition	44.3%
COC(=O)C1=CO[C@@H](C)[C@H]2CN3CCc4c([nH]c5ccccc45)[C@@H]3C[C@H]12	CDK7 with cyclin H	enzyme activity, inhibitor, ADP detection	10 µM	inhibition	-41.8%
CC(C)(C)c1nc2c(s1)c1nc(N)ncc1c1ccc(NS(=O)(=O)c3c(F)cccc3F)c(F)c12	CDK7 with cyclin H	enzyme activity, inhibitor, radiometric	1 µM	remaining activity	123%
Cc1ccc(C(=O)NCc2ccsc2)cc1C#Cc1cn(C(C)C)c2ncnc(N)c12	CDK7	enzyme activity, inhibitor	1 µM	activity vs control	94%
COC1=C(OC)C(=O)C(C/C=C(\C)CC/C=C(\C)CC/C=C(\C)CC/C=C(\C)CC/C=C(\C)CC/C=C(\C)CC/C=C(\C)CC/C=C(\C)CC/C=C(\C)CCC=C(C)C)=C(C)C1=O	CDK7 with cyclin H	enzyme activity, inhibitor, ADP detection	10 µM	inhibition	6.6%
O=C(Nc1cnn(-c2csc(C(=O)NC3COC3)c2)c1)Nc1ccccc1Cl	CDK7 with cyclin H	enzyme activity, inhibitor	5 µM	remaining activity	99.7%
CS(=O)(=O)N1CCCC(NC(=O)[C@H](CCC2CCCCC2)NC(=O)c2ccc(CNc3ncnc4c3nnn4-c3ccccc3)cc2)C1 (some centres unmarked)	CDK7	cell-free assay, competition with immobilised ligand	0.1 µM	remaining binding	100%
CC(C)(O)[C@H]1CC[C@H](Nc2ccc3ncc(-c4cccc(C(F)(F)F)c4)n3n2)CC1	CDK7 with cyclin H	enzyme activity, inhibitor	1 µM	remaining activity	96.6%
Cc1cc(NC(=O)c2cccc3cc(-c4cccc5[nH]nc(N)c45)ccc23)ccc1F	CDK7	enzyme activity, inhibitor	0.1 µM	activity vs control	117%
Cc1cc(=O)c2c(O)cc(O)cc2o1	CDK7 with cyclin H	enzyme activity, inhibitor, ADP detection	10 µM	inhibition	29.4%
CCN(CC)CCNC(=O)c1c(C)[nH]c(/C=C2\C(=O)Nc3ccc(F)cc32)c1C	CDK7 with cyclin H	cell-free assay	0.5 µM	remaining signal	73.4%
Cc1nc(Cc2cccc(C(F)(F)F)c2)sc1-c1ccc(C(N)=O)nc1	CDK7	cell-free assay, competition with immobilised ligand	1 µM	remaining binding	90%
Cc1ccc(Nc2nccc(N(C)c3ccc4c(C)n(C)nc4c3)n2)cc1S(N)(=O)=O	CDK7 with cyclin H	enzyme activity, inhibitor	0.3 µM	inhibition	8%
Cc1cnc(NC2CCOCC2)nc1-n1cnc(C(=O)NC(CN)c2cc(F)cc(Cl)c2)c1 (centres unmarked)	CDK7	enzyme activity, inhibitor, radiometric	1 µM	remaining activity	16%
COc1cc(-c2cc(-c3ccc(N4CCNCC4)cc3)cnc2C)cc(OC)c1OC	CDK7	enzyme activity, inhibitor	0.1 µM	inhibition	0%
CNC(=O)c1cc(Oc2ccc(NC(=O)Nc3ccc(Cl)c(C(F)(F)F)c3)cc2)ccn1	CDK7 with cyclin H	enzyme activity, inhibitor	10 µM	inhibition	-36%
CC[C@]12CCCN3CCc4c(n(c5ccccc45)[C@@](O)(C(=O)OC)C1)[C@@H]32	CDK7 with cyclin H	enzyme activity, inhibitor, ADP detection	10 µM	inhibition	-20.8%
CN1CCN(c2cnc3c(C4CCN(C(=O)c5ccc(OC(F)(F)F)cc5N)CC4)ncnc3c2)CC1	CDK7	cell-free assay, competition with immobilised ligand	1 µM	remaining binding	89%
